Source: ChEMBL document CHEMBL5724801, “EUbOPEN Chemogenomics Library - Multiplex” (2024)
Several values for one entry are separate records, joined by “and”; a condition that tells them apart may be missing. Equal values may be shown once.

Legend:
HEK-293T = experiment: Multiplex assay against HEK293T; format: toxicity, cell-based; conditions: human
Outline: (§1)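 Live cells were stained at seeding with Hoechst33342, BioTracker Green Microtubule Cytoskeleton Dye, MitoTracker Red and Annexin V Alexa Fluor 680, then imaged on a CQ1 microscope at 37°C and 5% CO2 after compound addition. CellPathfinder machine-learning gating split cells into Hoechst high-intensity objects or normal cells. Normal cells were split into healthy, pyknosed or fragmented nuclei, and pyknosed cells into mitotic or apoptotic. Tubulin, mitochondrial-mass and membrane-permeability phenotypes are per cents of healthy-nucleus cells.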

U2OS = experiment: Multiplex assay against U2OS; format: toxicity, cell-based; conditions: human; outline: as §1
[1] = 12 h, 1 µM, compound concentration 1 uM
[2] = 12 h, 10 µM, compound concentration 10 uM
[3] = 24 h, 1 µM, compound concentration 1 uM
[4] = 24 h, 10 µM, compound concentration 10 uM
[5] = 48 h, 1 µM, compound concentration 1 uM
[6] = 48 h, 10 µM, compound concentration 10 uM

O=C(O)C(F)(F)F.O=C1NC(=O)/C(=C/c2c[nH]c(=O)c(-c3ccc(N4CCNCC4)nc3)c2)S1
Population Apoptotic (%) (HEK-293T; [1]): 11.41% and 11.65% | Population Fragmented Nuclei (%) (HEK-293T; [1]): 1.85% and 6.98% | Population Hoechst High Intensity Objects (%) (HEK-293T; [1]): 0% | Population Mitotic Cells (%) (HEK-293T; [1]): 88.59% and 88.35% | Population Normal (%) (HEK-293T; [1]): 100% | Population Pyknosed Nuclei (%) (HEK-293T; [1]): 39.31% and 79.84% | Total Cell Count (HEK-293T; [1]): 379 and 129 | Population Apoptotic (%) (HEK-293T; [2]): 6.85% and 12.69% | Population Fragmented Nuclei (%) (HEK-293T; [2]): 2.2% and 4.57% | Population Healthy Nuclei (%) (HEK-293T; [2]): 57.69% and 27.41% | Population Hoechst High Intensity Objects (%) (HEK-293T; [2]): 0.27% and 0% | Population Membrane Permeable-Phenotype (%) (HEK-293T; [2]): 0.95% and 0% | Population Mitotic Cells (%) (HEK-293T; [2]): 93.15% and 87.31% | Population Normal (%) (HEK-293T; [2]): 99.73% and 100% | Population Pyknosed Nuclei (%) (HEK-293T; [2]): 40.11% and 68.02% | Total Cell Count (HEK-293T; [2]): 365 and 197 | Population Apoptotic (%) (HEK-293T; [3]): 17.05% and 22.22% | Population Fragmented Nuclei (%) (HEK-293T; [3]): 1.89% and 2.88% | Population Healthy Nuclei (%) (HEK-293T; [3]): 75.95% and 25.9% | Population Hoechst High Intensity Objects (%) (HEK-293T; [3]): 0.17% and 0% | Population Membrane Permeable-Phenotype (%) (HEK-293T; [3]): 1.13% and 0% | Population Mitochondria Different-Phenotype (%) (HEK-293T; [3]): 18.1% and 11.11% | Population Mitotic Cells (%) (HEK-293T; [3]): 82.95% and 77.78% | Population Normal (%) (HEK-293T; [3]): 99.83% and 100% | Population Apoptotic (%) (HEK-293T; [4]): 8.74% and 7.63% | Population Fragmented Nuclei (%) (HEK-293T; [4]): 1.47% and 3.95% | Population Healthy Nuclei (%) (HEK-293T; [4]): 81.67% and 49.41% | Population Hoechst High Intensity Objects (%) (HEK-293T; [4]): 0.16% and 0.39% | Population Membrane Permeable-Phenotype (%) (HEK-293T; [4]): 1% and 0.8% | Population Mitochondria Different-Phenotype (%) (HEK-293T; [4]): 11.22% and 10.4% | Population Mitotic Cells (%) (HEK-293T; [4]): 91.26% and 92.37% | Population Normal (%) (HEK-293T; [4]): 99.84% and 99.61% | Population Pyknosed Nuclei (%) (HEK-293T; [4]): 16.86% and 46.64% | Population Tubulin-Different-Phenotype (%) (HEK-293T; [4]): 10.02% and 1.6% | Total Cell Count (HEK-293T; [4]): 612 and 254 | Population Apoptotic (%) (HEK-293T; [5]): 6.45% and 15.87% | Population Fragmented Nuclei (%) (HEK-293T; [5]): 2.67% and 3.98% | Population Healthy Nuclei (%) (HEK-293T; [5]): 86.14% and 60.23% | Population Hoechst High Intensity Objects (%) (HEK-293T; [5]): 0.07% and 0% | Population Membrane Permeable-Phenotype (%) (HEK-293T; [5]): 4.02% and 0.94% | Population Mitochondria Different-Phenotype (%) (HEK-293T; [5]): 12.07% and 19.81% | Population Mitotic Cells (%) (HEK-293T; [5]): 93.55% and 84.13% | Population Normal (%) (HEK-293T; [5]): 99.93% and 100% | Population Apoptotic (%) (HEK-293T; [6]): 7.41% and 20.63% | Population Fragmented Nuclei (%) (HEK-293T; [6]): 4.01% and 2.52% | Population Healthy Nuclei (%) (HEK-293T; [6]): 88.47% and 81.61% | Population Hoechst High Intensity Objects (%) (HEK-293T; [6]): 0% and 0.5% | Population Membrane Permeable-Phenotype (%) (HEK-293T; [6]): 6.36% and 2.78% | Population Mitochondria Different-Phenotype (%) (HEK-293T; [6]): 6.55% and 12.04% | Population Mitotic Cells (%) (HEK-293T; [6]): 92.59% and 79.37% | Population Normal (%) (HEK-293T; [6]): 100% and 99.5% | Population Pyknosed Nuclei (%) (HEK-293T; [6]): 7.52% and 15.87% | Population Apoptotic (%) (U2OS; [1]): 42.86% and 38.46% | Population Fragmented Nuclei (%) (U2OS; [1]): 1.89% and 1.93% | Population Healthy Nuclei (%) (U2OS; [1]): 92.45% and 85.51% | Population Hoechst High Intensity Objects (%) (U2OS; [1]): 0% | Population Membrane Permeable-Phenotype (%) (U2OS; [1]): 0.29% and 4.52% | Population Mitochondria Different-Phenotype (%) (U2OS; [1]): 0.29% and 6.21% | Population Mitotic Cells (%) (U2OS; [1]): 57.14% and 61.54% | Population Normal (%) (U2OS; [1]): 100% | Population Pyknosed Nuclei (%) (U2OS; [1]): 5.66% and 12.56% | Population Tubulin-Different-Phenotype (%) (U2OS; [1]): 0.58% and 2.82% | Total Cell Count (U2OS; [1]): 371 and 207 | Population Apoptotic (%) (U2OS; [2]): 25% and 60% | Population Fragmented Nuclei (%) (U2OS; [2]): 1.57% and 2.75% | Population Healthy Nuclei (%) (U2OS; [2]): 90.03% and 86.26% | Population Hoechst High Intensity Objects (%) (U2OS; [2]): 0% | Population Membrane Permeable-Phenotype (%) (U2OS; [2]): 2.62% and 4.46% | Population Mitochondria Different-Phenotype (%) (U2OS; [2]): 0.29% and 5.73% | Population Mitotic Cells (%) (U2OS; [2]): 75% and 40% | Population Normal (%) (U2OS; [2]): 100% | Population Pyknosed Nuclei (%) (U2OS; [2]): 8.4% and 10.99% | Population Tubulin-Different-Phenotype (%) (U2OS; [2]): 1.17% and 1.27% | Total Cell Count (U2OS; [2]): 381 and 182 | Population Apoptotic (%) (U2OS; [3]): 38.46% and 27.27% | Population Fragmented Nuclei (%) (U2OS; [3]): 0.79% and 0.38% | Population Healthy Nuclei (%) (U2OS; [3]): 94.08% and 86.92% | Population Hoechst High Intensity Objects (%) (U2OS; [3]): 0% | Population Membrane Permeable-Phenotype (%) (U2OS; [3]): 0.42% and 3.98% | Population Mitochondria Different-Phenotype (%) (U2OS; [3]): 0.21% and 3.98% | Population Mitotic Cells (%) (U2OS; [3]): 61.54% and 72.73% | Population Normal (%) (U2OS; [3]): 100% | Population Pyknosed Nuclei (%) (U2OS; [3]): 5.13% and 12.69% | Population Tubulin-Different-Phenotype (%) (U2OS; [3]): 0.42% and 1.33% | Total Cell Count (U2OS; [3]): 507 and 260 | Population Apoptotic (%) (U2OS; [4]): 40.62% and 57.89% | Population Fragmented Nuclei (%) (U2OS; [4]): 2.9% and 4.85% | Population Healthy Nuclei (%) (U2OS; [4]): 90.91% and 86.78% | Population Hoechst High Intensity Objects (%) (U2OS; [4]): 0% | Population Membrane Permeable-Phenotype (%) (U2OS; [4]): 3.19% and 4.06%
